Fewer inactive variants are shown than the library holds.
B1: tRNA (parent)
chain: GUUCCGUUGGCGUAAUGGUAACGCGUCUCCCUCCUAAGGAGAAGACUGCGGGUUCGAGUCCCGUACGGAACG

Variants of: B1
Assay: yeast fitness relative to wild type (ratio to wild type); higher = fitter; tRNA-Arg(CCU), competitive growth, 37 C, YPD
Method in brief: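 Start and end populations of a pooled competition were compared by 100-nucleotide paired-end sequencing of gene amplicons. The Saccharomyces cerevisiae strains carried tRNA-Arg(CCU) gene variants at the native genomic locus, synthesised with a 3% per-site mutation rate at 69 sites, and competed in YPD at 37°C for 24 hours in six parallel replicates. Darwinian fitness relative to wild type was based on the change in genotype frequencies. Genotypes required ≥ 100 starting reads, and estimates < 0.5 were set to 0.5.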

| Variant | yeast fitness |
| --- | --- |
| C30A C55A C62A | ≤ 0.5 |
| C30U A36C C46U U53A | ≤ 0.5 |
| C30U G58C C66U | 0.663 |
| C29U U64G | 0.748 |
| C29U U64A | 0.677 |
| C30U C46A G51A | 0.608 |
| C30A G58C G68A | ≤ 0.5 |
| C29U A43U G52C U59A | ≤ 0.5 |
| C30U G52C | 0.593 |
| C30U A36G C61G | ≤ 0.5 |
| C31A C49U | 0.867 |
| C29U A70C | 0.867 |
| C30A A57C C60G | ≤ 0.5 |
| C29U G44C C49U A57U A69U | ≤ 0.5 |
| C30G A40C A42G | ≤ 0.5 |
| C31A A36G A57C | ≤ 0.5 |
| C30G C33G A42G C49U C61U | 0.663 |
| C30U C34G A40C C49G | ≤ 0.5 |
| C30U C31U A42U G67A | 0.537 |
| C29U A45C | 0.778 |
| C30A C62U | 0.886 |

| Variant | yeast fitness |
| --- | --- |
| C30U U54G U59G | 0.655 |
| C30A C60A C62A | ≤ 0.5 |
| C29U C66G A70C | ≤ 0.5 |
| C31A A40C G52A G68C | ≤ 0.5 |
| C29G C30U A36C A40G | ≤ 0.5 |
| C31A G51C C55G A57U C66U | 0.564 |
| C30A G56A C66G | ≤ 0.5 |
| C31G A36C C61U | ≤ 0.5 |
| C29U C33U C66U G67A | 0.598 |
| C30G A40U C46U A69G | ≤ 0.5 |
| C30A A42C C66A | 0.719 |
| C30U C55A | 0.667 |
| C29U A43G C49A | 0.615 |
| C30A A42C G58A | ≤ 0.5 |
| C29U C61U A70G | 0.728 |
| C29U A37U C46U U59G | ≤ 0.5 |
| C30U G56A | 0.942 |
| C30U A43G G51C | ≤ 0.5 |
| C30G G50U C66U | 0.573 |
| C29U U32G | 0.686 |
| C31G A37U G39C A42C | ≤ 0.5 |

| Variant | yeast fitness |
| --- | --- |
| C30U U35A A69U | ≤ 0.5 |
| C30U A69U | 0.879 |
| C30U A69C | 0.773 |
| C30U A69G | 0.947 |
| C31G A36C G41A C49U | ≤ 0.5 |
| C29G C55U C62U | 0.567 |
| C30A C60U C66U | ≤ 0.5 |
| C30U C46A G63C A70G | ≤ 0.5 |
| C30U C31U C34A | 0.601 |
| C31A U59A A70C | ≤ 0.5 |
| C31A G38A | 0.792 |
| C29U C30A U59G A69C | ≤ 0.5 |
| C29G G68U | 0.68 |
| C30A A40C A43G C49G G63C | ≤ 0.5 |
| C30A A37G C46U A57C | ≤ 0.5 |
| C31A C49A C60U | ≤ 0.5 |
| C31G A40G G52C | ≤ 0.5 |
| C29G U35G C60U | ≤ 0.5 |
| C31A C33G A36U C60U U64G A65U A69C | ≤ 0.5 |
| C30U U59G C66U G68A | ≤ 0.5 |
| C29G C49G G50C C62G A69U | 0.506 |

| Variant | yeast fitness |
| --- | --- |
| C29U A45C A57G A65U | ≤ 0.5 |
| C29U C30U U59A G63C | ≤ 0.5 |
| C29G C55G A70G | ≤ 0.5 |
| C31A A57U | 0.626 |
| C30A U35C A36G A42C C60U C61U | ≤ 0.5 |
| C30A A43U C61U | 0.602 |
| C29U A40C C49G G63A | ≤ 0.5 |
| C29U U53A | 0.625 |
| C30G C60A C66U | 0.551 |
| C30G C34U A45C U53G C61G | ≤ 0.5 |
| C29U G38A G48C A57G | ≤ 0.5 |
| C29U A36C G56A | ≤ 0.5 |
| C30A C31U A40U G56C A69C | ≤ 0.5 |
| C29G U32G | ≤ 0.5 |
| C29U A69U | 0.868 |
| C30G C31A G63C | 0.546 |
| C29U C33U U54A | ≤ 0.5 |
| C31G A43G C49U G68A | 0.558 |
| C29U C33A A36C A42C A45G | ≤ 0.5 |
| C30U C31U G41C A45G C49U C66U A69G | ≤ 0.5 |

Source: the RNAGym collection of RNA variant scans (doi:10.1126/science.aae0568)
